From ChEMBL document CHEMBL4513216, “Probing the Open Global Health Chemical Diversity Library for Multistage-Active Starting Points for Next-Generation Antimalarials” (ACS Infect Dis, 2020)

Assay: Toxicity liver stage against HepG2, at 10uM
Format: cell-based
Set-up: test concentration 10 uM, cell line HepG2-A16-CD81EGFP
Settings: human, HepG2-A16-CD81EGFP cells; read-out: INHIBITION
Summary of the method: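 Uninfected HepG2-A16-CD81EGFP cells, 3 × 10^3 per well, 1536-well, plated on prespotted compound at 10 μM final, parasite-free screening media added to match infected plates; puromycin 10 μM positive, DMSO 0.5% negative; run in parallel with 48 h PbLuc assay at 37 °C, 5% CO2; viability by CellTiter-Glo luminescence, normalized to controls.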

| SMILES | cytotoxicity at 10 µM [%] |
| --- | --- |
| Cc1cc2nc(CO[C@H]3CN(C4CCN(C)CC4)C[C@H]3F)[nH]c2cc1C | -11.6 |
| CC[C@H]1CN(S(=O)(=O)c2ccccc2)CC[C@H]1CC(=O)O | 1.7 |
| CS(=O)(=O)N1CC[C@@H](CC(=O)O)[C@@H](CC2=NCCc3cc(F)ccc32)C1 | 0.699 |
| COC(=O)c1cccc(C(=O)N2CCN(c3ccc(Cl)cc3)CC2)n1 | -7.55 |
| CC(=O)N1N=C(c2ccccc2)OC1C(=O)NCCc1cccc(F)c1 (stereo unspecified) | -1.08 |
| Cc1ccc(-n2ncc(C(=O)N(C)C3CCN(C)CC3)c2N)cc1C | -8.56 |
| CN1CCN(CC(CC(=O)Nc2ccc(Cl)cc2)C(=O)O)CC1 (stereo unspecified) | 2.83 |
| O=C(CC1CCCC1)Nc1ccc(-n2cc(Cl)cn2)nc1 | -56.3 |
| O=C1CCSCC(C(=O)N2CCCCC2)N1 (stereo unspecified) | -3.55 |
| COC(C)(CNS(=O)(=O)c1cnn(C)c1)c1ccccc1F (stereo unspecified) | -4.8 |
| CC(=O)N1CCC2(CC1)CCN(S(=O)(=O)c1ccccc1)C2 | 2.35 |
| N#CC1(C(=O)N2Cc3cc(-c4cc[nH]n4)ccc3C2c2cnco2)CC1 (stereo unspecified) | 25.5 |
| CC(=O)N1CC(c2ncn(C(C)C)n2)c2cc(C(=O)NC3CC3)ccc21 (stereo unspecified) | 4.11 |
| CS(=O)(=O)N1CCc2ncc(CNC(=O)C3CCC3)n2CC1 | 10.9 |
| Cc1cnc(C(=O)N2C[C@H]3CN(Cc4cccs4)C[C@H]3C2)cn1 | -148 |
| Cc1cc(O)c(OCC(=O)Nc2nccs2)cn1 | 4.07 |
| CC(C)c1nnc2ccc(N3CCC(C(=O)NC4CC4)CC3)nn12 | -5.01 |
| Cc1ccc2c(ccn2CCC(=O)N2CCC(C(N)=O)CC2)c1 | -12.6 |
| O=C(NCc1ccco1)c1nn(C2CCS(=O)(=O)C2)c2c1CCCC2 (stereo unspecified) | -11 |
| CC(=O)N1CC(=O)N(c2cnn(C)c2)CC12CCN(Cc1ccoc1)C2 (stereo unspecified) | -9.81 |
| CC(=O)Nc1ccn(Cc2ccccc2)n1 | 2.04 |
| Cc1cc(N2CCN(C3CCOCC3)CC(C(=O)N(C)C)C2)ncn1 (stereo unspecified) | 3.74 |
| O=C(c1ccc(=O)[nH]n1)N1CCCC(O)(CN2CCC(F)(F)CC2)CC1 (stereo unspecified) | -8.71 |

| SMILES | cytotoxicity at 10 µM [%] |
| --- | --- |
| COCCNc1ccc(CC2CCCN(Cc3c[nH]cn3)C2)nn1 (stereo unspecified) | -2.7 |
| Cc1cc(-c2cnc(NC3CCCC3)nc2-c2ccco2)on1 | -7.56 |
| O=C(c1ccc(Cl)cc1)N1CCC2(C1)C(=O)Nc1ccccc12 (stereo unspecified) | 1.91 |
| O=C(CN(Cc1cccs1)C1CCS(=O)(=O)C1)NCCc1cccs1 (stereo unspecified) | -11.5 |
| CN(CCN(C)S(=O)(=O)CC1CCOCC1)c1ccccc1 | -9.65 |
| CC(O)CCN(C)S(=O)(=O)Cc1ccc(Br)cc1 (stereo unspecified) | 3.47 |
| CC(C)CN(CC(C)C)Cn1ncc2cn(-c3ccccc3)nc2c1=O | 1.42 |
| CN(CCc1ccccn1)C(=O)Nc1cccnc1-n1cccn1 | 3.25 |
| O=C(NCCNc1ncccn1)NCCc1c(F)cccc1F | 7.49 |
| CC(NC(=O)CN1C=Nc2ccccc2S1(=O)=O)c1ccccc1 (stereo unspecified) | -0.476 |
| CS(=O)(=O)Cc1ccccc1NCc1cc(Cl)ccc1Cl | 7.67 |
| CN(C1CCN(c2ccccn2)CC1)S(=O)(=O)c1cccc(F)c1 | 10.8 |
| CC(C)(C)OC(=O)NCC1CCCCN1Cc1ccncc1 (stereo unspecified) | 9.04 |
| COc1cccc(CN(C)Cc2cc(C#N)ccc2F)c1OC | -5 |
| CC(C(=O)NCc1ccnc(OCC(F)(F)F)c1)n1cncn1 (stereo unspecified) | 1.13 |
| CCCC(=O)N1CCC(C(=O)NCCN2CCC(C)CC2)CC1 | -2.6 |
| Cc1cc(CN2CCN(C(=O)C(C(C)C)n3cncn3)CC2)on1 (stereo unspecified) | 2.35 |
| O=C(NC1CCN(Cn2nc(-c3ccccc3)oc2=O)CC1)C1CC1 | 8.19 |
| CN(C)C(=O)Cc1ccc(NC(=O)NC2CC2)cc1 | 6.13 |
| COCCn1ccc(NC(=O)Nc2cccc(C#N)c2)n1 | 4 |
| Cc1cc(NC(=O)CNC(C)(C)c2ccc3c(c2)OCCO3)no1 | -7.1 |
| CC1CN(C)c2ccccc2CN1C(=O)c1cc[nH]c(=O)c1 (stereo unspecified) | 4.96 |
| COC(=O)c1ccc(N2CCC(c3ccccc3)CC2)nn1 | -3.59 |

| SMILES | cytotoxicity at 10 µM [%] |
| --- | --- |
| Cc1cc(-n2cncn2)ccc1C(=O)N(CC(F)(F)F)C(C)C | -3.72 |
| CC1(C)CCC(C(=O)O)c2ccccc21 (stereo unspecified) | -1.92 |
| CN(C)CC1CCN(Cc2nccn2CC(F)(F)F)CC1 | 4.99 |
| c1cncc(CN2CCC(NCCc3ccc4c(c3)OCO4)CC2)c1 | -9.62 |
| Cc1noc(C2CCN(C(C)c3nc(C(C)(C)C)no3)CC2)n1 (stereo unspecified) | 4.13 |
| Cc1nc(-c2ccccc2C)n(CC(=O)NC(C)C2CC2)n1 (stereo unspecified) | 20.8 |
| CC1CCN(C(=O)C(C)N2CCc3[nH]nc(C(F)(F)F)c3C2)CC1 (stereo unspecified) | 2.54 |
| CC(C(=O)Nc1ncccn1)N1CCc2[nH]nc(C(F)(F)F)c2C1 (stereo unspecified) | -0.583 |
| CC(=O)NCC1CCN(c2ccnc3ccc(Br)cc23)CC1 | 14.2 |
| Cn1cc(C2CCCN2C(=O)Cn2c(=O)oc3ccccc32)cn1 (stereo unspecified) | 1.84 |
| CN(Cc1nnn(CC2CCC2)n1)C(=O)c1ccccc1 | -6.06 |
| NC(=O)CC1CCCCN1C(=O)Cc1cccc(Br)c1 (stereo unspecified) | 1.77 |
| CC(C)c1ccc(C(C)N2CCCN(C(N)=O)CC2)cc1 (stereo unspecified) | -4.24 |
| Cc1cc(NC(=O)Cc2ccccc2O)cnc1N1CCCCC1 | -0.134 |
| NCc1ccnc(Oc2ccccc2)c1 | 2.87 |
| COc1ccc(Cl)cc1NC(=O)N(C)CC(O)COCCOC(C)C (stereo unspecified) | 11.3 |
| CC(=O)NC1CCCN(c2ccc(C#N)cc2C(F)(F)F)C1 (stereo unspecified) | 7.44 |
| CSC1(CNC(=O)CCc2ccc(Cl)s2)CCOCC1 | 6.45 |
| CN(CCC(F)(F)F)C(=O)[C@H]1CSCN1C(=O)OC(C)(C)C | -9.39 |
| COc1c(C2CCCN2C(=O)c2cc(Cl)c[nH]2)c(C)nn1C (stereo unspecified) | 4.6 |
| CCc1cn[nH]c1C1CCN(C(=O)c2cc(C(C)=O)c(C)[nH]c2=O)CC1 | -2.23 |
| CCCOCCNc1nc2c(s1)c(C)nn2C | -15.9 |
| CCC(C(=O)N(C)C)N1CCC(c2nccn2Cc2cscn2)CC1 (stereo unspecified) | 2.86 |

| SMILES | cytotoxicity at 10 µM [%] |
| --- | --- |
| CCC1CN(C(=O)c2ccccc2C#N)CCN1C(C)C (stereo unspecified) | -0.772 |
| Cc1ccc(C(C(=O)O)N(C)CCCN2CCOCC2)c(C)c1 (stereo unspecified) | 0.129 |
| COCCCN1CCC(CNc2nccc(-c3cnn(C)c3)n2)C1 (stereo unspecified) | -147 |
| CC(C)c1cc(NCC2(Cn3cccn3)CC2)n2nccc2n1 | -10.9 |
| COCCN(C)C[C@@H]1CN(C(=O)c2ccc(C)cc2)C[C@@H]1CO | -9.21 |
| CCCn1cnnc1CNC(=O)C1COc2ccc(OC)cc2C1 (stereo unspecified) | -2.06 |
| CN1CC2(CCN(C(=O)CCc3nc4cccnc4n3C)C2)OC1=O (stereo unspecified) | 1.56 |
| CC(=O)N[C@@H](CC(C)C)C(=O)N1CCC(n2cc(CO)nn2)CC1 | 9.56 |
| COCCN(C)CCN1CC2(CCN(C3CCCCC3)CC2)OC1=O | 3.73 |
| CCc1ocnc1C(=O)N1CCC(C2CCN(c3ncccn3)CC2)C1 (stereo unspecified) | 3.6 |
| CCN(CC)CCn1ccnc1-c1cccc(O)c1 | -5.13 |
| C/C(=C\c1ccco1)CN(C)C(C)Cc1cc(C)ccn1 (stereo unspecified) | 0.277 |
| CC(Cc1ccc2c(c1)OCO2)c1cn(CCN2CCCC2)nn1 (stereo unspecified) | 7.09 |
| Cn1nc(CN2CCC(c3ccncc3)CC2)c2c(Cl)cccc21 | -6.06 |
| COCCOCC(=O)N1CCC(O)(c2ccc3nc(C)ccc3c2)CC1 | -1.01 |
| Cc1ncc(C(=O)N2CC[C@@]3(O)CCN(C4CCCCC4)C[C@H]3C2)cn1 | -135 |
| CCC(NC(=O)c1cc(CC(C)C)nn1C)c1ccnn1C (stereo unspecified) | -146 |
| CSCc1noc(Cn2ccc3ccccc3c2=O)n1 | 3.63 |
| Cc1nc(Cn2nc(C3CCNCC3)n(Cc3ccccc3)c2=O)no1 | -19.3 |
| Cc1nc(CN2CCCC(NCc3cccc4ccccc34)C2)no1 (stereo unspecified) | -0.819 |
| CC(=O)N1CCC(Nc2cc(F)ccc2OCC2CCCO2)CC1 (stereo unspecified) | -14.3 |
| COc1ncccc1NC(=O)N(Cc1ccco1)C1CC1 | 5.25 |
| COc1ccc(Cl)cc1CC(=O)NS(=O)(=O)c1ccc(C(N)=O)cc1 | -2.64 |

| SMILES | cytotoxicity at 10 µM [%] |
| --- | --- |
| COc1c(CNC2CCC(O)CC2)c(C(C)C)nn1C (stereo unspecified) | -6.59 |
| Cc1nc(C)n(CC2CCCN(CC(=O)Nc3cc(C)on3)C2)n1 (stereo unspecified) | -3.1 |
| O=C(NCCC(=O)N1CCCCCCC1)c1ccoc1 | -22.2 |
| CCN(CC)CC1CCN(Cc2ccn(C)c(=O)c2)CC1 | -14.7 |
| Cc1nnc2n1CCN(CC(=O)Nc1cc(C(C)C)no1)C2 | -6.93 |
| CNC(=O)NC(=O)CN(CC(C)O)c1ccccc1 (stereo unspecified) | 10.9 |
| Cc1cccc(OCCC(=O)NCC(C)(C)C(N)=O)c1 | -6.38 |
| O=C(c1cc(Cl)c2c(c1)OCCO2)N1CCCC(n2cncn2)C1 (stereo unspecified) | 1.56 |
| Cc1ccc(CN(CCCN2CCOCC2)Cc2[nH]cnc2C)o1 | -12.9 |
| CC(C)NC(=O)N1C[C@H](OCc2cccnc2)[C@H]2COC[C@H]21 | 6.43 |
| CC(C)N(C)Cc1cnc2n1CCN(C(=O)Cc1cccs1)C2C (stereo unspecified) | 7.86 |
| CN(C)C(=O)COCC1CN(C2CCC2)Cc2ncn(C)c21 (stereo unspecified) | 14.1 |
| Cc1cccc(CN2C[C@@H]3OCCN(c4cnccn4)[C@@H]3C2)n1 | 5.25 |
| CC(C)CN1CCN(C(=O)c2ccncc2F)Cc2cccnc21 | 1.71 |
| c1cc(CN2C[C@@H]3COC[C@]3(COCC3CC3)C2)ccn1 | -3.29 |
| Cc1noc(C(C)C)c1C(=O)NCCCN1CCNCC1 | -24.7 |
| Cc1cccc(N2CCC3(CCCN(C(=O)c4cccnc4)C3)C2)n1 (stereo unspecified) | 0.677 |
| Cc1cccc(CN2C(=O)CO[C@@H]3CN(C4CCOCC4)C[C@H]32)c1 | -146 |
| c1cnc(N2CCCC3(CCN(CC4CCOC4)CC3)C2)nc1 (stereo unspecified) | -2.21 |
